Measured values pooled from the literature.
Each line is one published result; the experiments were not run side by side.
PKN1: Serine/threonine-protein kinase N1 (PKN1, Homo sapiens, UniProt Q16512)
NUAK2: NUAK family SNF1-like kinase 2 (NUAK2, Homo sapiens, UniProt Q9H093)
CTSV: Cathepsin L2 (CTSV, Homo sapiens, UniProt O60911)

Compound	target	assay	setting	quantity	value
CN(C)C(=O)COC(=O)Cc1ccc(OC(=O)c2ccc(NC(=N)N)cc2)cc1	Matrix metalloproteinase-9 (MMP9, Homo sapiens, UniProt P14780, Q279R)	enzyme activity, inhibitor	10 µM	inhibition	8%
O=c1[nH]c2ccccc2n1C1CCN(Cc2ccc(-c3nc4cc5nc[nH]c5cc4nc3-c3ccccc3)cc2)CC1	PKN1	enzyme activity, inhibitor	1 µM	activity vs control	77%
COc1ncccc1-c1cnn2ccc(N3CCN(C(=O)OC(C)C)CC3)nc12	NUAK2	binding, competition with immobilised ligand	1 µM	remaining binding	100%
COC[C@H]1OC(=O)c2coc3c2[C@@]1(C)C1=C(C3=O)[C@@H]2CCC(=O)[C@@]2(C)C[C@H]1OC(C)=O	PKN1	enzyme activity, inhibitor	1 µM	activity vs control	111%
CC(C)C[C@H](NC(=O)[C@H]1O[C@@H]1C(=O)O)C(=O)NCCCCN=C(N)N	CTSV	enzyme activity, inhibitor	50 nM	inhibition	57%
Cc1nn(C)cc1-c1nc2c(N3CCN(Cc4ccc(Cl)cc4)CC3)c(Cl)cnc2[nH]1	NUAK2	binding, competition with immobilised ligand	1 µM	remaining binding	32%
Nc1ncc(-c2nc(N3CCOCC3)nc(N3CCOCC3)n2)c(C(F)F)n1	Ribosomal protein S6 kinase alpha-6, N-terminal kinase domain (RPS6KA6, Homo sapiens, UniProt Q9UK32)	binding, competition with immobilised ligand	10 µM	remaining binding	48%
N=C(N)c1ccc2cc(OC(=O)c3ccc(N=C(N)N)cc3)ccc2c1	CTSV	enzyme activity, inhibitor	10 µM	inhibition	27%
COc1ccc2c(c[n+](C)c3c4cc5c(cc4ccc23)OCO5)c1OC	PKN1	enzyme activity, inhibitor	1 µM	activity vs control	86%
